Reference: ChEMBL document CHEMBL3425482, “Structure-guided design and optimization of dipeptidyl inhibitors of norovirus 3CL protease. Structure-activity relationships and biochemical, X-ray crystallographic, cell-based, and in vivo studies” (J Med Chem, 2015)

Columns and labels:
[1] = Inhibition of Norovirus recombinant 3CL protease using Edans-EPDFHLQGPEDLAK-Dabcyl as substrate for 30 mins by fluorometry
[2] = system: Norovirus; test: Antiviral activity against Norovirus infected in human HG23 cells; format: functional, cell-based
[3] = biological target: Prothrombin (Homo sapiens) (UniProt P00734); test: Inhibition of human thrombin after 10 mins incubation by chromogenic substrate hydrolysis assay
[4] = organism: Bos taurus; test: Inhibition of bovine trypsin; details: concentration not given here
[5] = organism: Homo sapiens; test: Inhibition of chymotrypsin (unknown origin); details: concentration not given here
[6] = biological target: T1, Carboxypeptidase A1 (Homo sapiens) (UniProt P15085); test: Inhibition of carboxypeptidase A (unknown origin); details: concentration not given here
T1 sequence (whole entry): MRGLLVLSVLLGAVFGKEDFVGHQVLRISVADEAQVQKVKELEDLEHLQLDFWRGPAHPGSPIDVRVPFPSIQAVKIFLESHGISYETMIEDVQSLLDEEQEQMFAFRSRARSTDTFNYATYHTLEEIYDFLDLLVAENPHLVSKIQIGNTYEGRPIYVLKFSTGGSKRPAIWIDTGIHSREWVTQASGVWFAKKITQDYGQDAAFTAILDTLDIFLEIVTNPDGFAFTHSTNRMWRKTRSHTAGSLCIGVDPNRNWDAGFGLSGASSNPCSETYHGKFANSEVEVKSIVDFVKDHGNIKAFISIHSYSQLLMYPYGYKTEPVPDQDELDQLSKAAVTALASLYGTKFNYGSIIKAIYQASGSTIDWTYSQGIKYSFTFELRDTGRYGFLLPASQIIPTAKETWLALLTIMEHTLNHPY

[7] = biological target: T2, Neutrophil elastase (Homo sapiens) (UniProt P08246); test: Inhibition of human neutrophil elastase; details: concentration not given here
T2 sequence (whole entry): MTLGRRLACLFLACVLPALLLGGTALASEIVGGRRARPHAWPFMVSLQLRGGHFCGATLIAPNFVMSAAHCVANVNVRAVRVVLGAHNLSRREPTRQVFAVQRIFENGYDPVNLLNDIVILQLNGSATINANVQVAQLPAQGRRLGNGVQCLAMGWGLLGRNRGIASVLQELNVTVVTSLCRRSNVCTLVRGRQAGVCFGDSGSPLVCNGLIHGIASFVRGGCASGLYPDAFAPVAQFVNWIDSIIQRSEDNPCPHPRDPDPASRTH

[8] = biological target: Coagulation factor X (Homo sapiens) (UniProt P00742); test: Inhibition of human factor 10a using Pefachrome-tPA substrate; details: concentration not given here
[9] = biological target: Plasminogen (Homo sapiens) (UniProt P00747); test: Inhibition of plasmin (unknown origin); details: concentration not given here
[10] = Antiviral activity against Murine norovirus 1 infected in mouse RAW264.7 cells assessed as inhibition of viral replication; format: functional, cell-based
Method in brief: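 RAW264.7 mouse macrophages were kept in DMEM with 2–5% FBS. Serially diluted compound (DMSO ≤0.5%) was added to confluent monolayers. Cells were infected immediately with MNV-1 at MOI 0.05–0.1 and held 48 h at 37 °C. After freeze-thaw, virus titres were read by TCID50. EC50 came from nonlinear variable-slope regression of inhibition versus log concentration.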

[11] = Antiviral activity against Murine norovirus 1 infected in Balb/c mouse assessed as reduction in viral titers in large intestine at 10 mg/kg, ip twice daily started 4 hrs prior to infection measured after 72 hrs post infection; details: route intraperitoneal
[12] = Antiviral activity against Murine norovirus 1 infected in Balb/c mouse assessed as reduction in viral titers in small intestine at 10 mg/kg, ip twice daily started 4 hrs prior to infection measured after 72 hrs post infection; details: route intraperitoneal

Coagulation factor X (Homo sapiens), sequence (P00742 41-179 limits assumed): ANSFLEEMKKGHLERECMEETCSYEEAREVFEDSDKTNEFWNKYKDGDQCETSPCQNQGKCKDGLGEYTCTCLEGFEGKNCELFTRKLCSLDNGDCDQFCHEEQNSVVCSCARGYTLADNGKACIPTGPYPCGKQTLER
Coagulation factor X (Homo sapiens), sequence (P00742 235-488 limits assumed): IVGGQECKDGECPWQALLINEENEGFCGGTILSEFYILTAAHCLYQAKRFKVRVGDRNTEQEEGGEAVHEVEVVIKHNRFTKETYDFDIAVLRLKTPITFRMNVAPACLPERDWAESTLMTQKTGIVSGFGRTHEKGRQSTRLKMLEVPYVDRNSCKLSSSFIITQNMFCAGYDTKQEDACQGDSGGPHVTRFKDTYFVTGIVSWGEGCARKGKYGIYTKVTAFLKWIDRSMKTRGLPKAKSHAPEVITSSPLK
Plasminogen (Homo sapiens), sequence (P00747 97-580 limits assumed): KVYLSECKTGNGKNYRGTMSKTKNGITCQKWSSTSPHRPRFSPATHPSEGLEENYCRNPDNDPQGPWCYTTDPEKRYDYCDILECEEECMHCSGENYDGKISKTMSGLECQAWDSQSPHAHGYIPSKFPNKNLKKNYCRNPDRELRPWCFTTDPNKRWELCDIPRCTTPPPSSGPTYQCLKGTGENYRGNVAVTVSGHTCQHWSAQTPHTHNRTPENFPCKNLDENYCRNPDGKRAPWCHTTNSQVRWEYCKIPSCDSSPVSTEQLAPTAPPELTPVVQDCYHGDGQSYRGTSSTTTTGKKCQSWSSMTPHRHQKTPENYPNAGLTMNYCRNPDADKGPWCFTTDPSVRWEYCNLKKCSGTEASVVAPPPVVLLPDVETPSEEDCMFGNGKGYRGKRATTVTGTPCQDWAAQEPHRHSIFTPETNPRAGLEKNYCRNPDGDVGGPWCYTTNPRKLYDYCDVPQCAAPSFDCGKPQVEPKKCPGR
Plasminogen (Homo sapiens), sequence (P00747 581-810 limits assumed): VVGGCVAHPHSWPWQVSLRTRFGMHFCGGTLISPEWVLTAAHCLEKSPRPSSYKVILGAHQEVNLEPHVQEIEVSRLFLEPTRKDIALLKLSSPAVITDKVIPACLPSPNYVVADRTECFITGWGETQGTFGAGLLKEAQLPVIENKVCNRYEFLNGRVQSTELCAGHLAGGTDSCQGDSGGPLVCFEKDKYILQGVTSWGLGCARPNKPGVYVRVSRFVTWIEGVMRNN

SMILES | IC50 [1] [nM] | EC50 [2] [nM] | further results
CS(=O)(=O)NC(=O)[C@H](C[C@@H]1CCNC1=O)NC(=O)[C@H](CC1CCCCC1)NC(=O)OCc1cccc(Cl)c1 | > 10000 | > 2000 | 
CC(C)(C)OC(=O)Nc1cccc(COC(=O)N[C@@H](CC2CCCCC2)C(=O)N[C@H](C=O)C[C@@H]2CCNC2=O)c1 | 4500 | 1500 | 
O=C[C@H](C[C@@H]1CCNC1=O)NC(=O)[C@H](CC1CCCCC1)NC(=O)OCc1cccc(I)c1 | 350 | 50 | 
O=C(N[C@@H](CC1CCCCC1)C(=O)N[C@@H](C[C@@H]1CCNC1=O)C(O)S(=O)(=O)O)OCc1cccc(I)c1 (stereo not given in full) | 150 | 40 | 
O=C[C@H](C[C@@H]1CCNC1=O)NC(=O)[C@H](CC1CCCCC1)NC(=O)OCc1ccccc1F | 900 | 80 | 
O=C[C@H](C[C@@H]1CCNC1=O)NC(=O)[C@H](CC1CCCCC1)NC(=O)OCc1ccc(Cl)cc1 | 710 | 80 | 
O=C(N[C@@H](CC1CCCCC1)C(=O)N[C@@H](C[C@@H]1CCNC1=O)C(=O)C(=O)NC1CC1)OCc1cccc(Cl)c1 | 250 | 85 | 
CCOP(=O)(OCC)C(O)[C@H](C[C@@H]1CCNC1=O)NC(=O)[C@H](CC1CCCCC1)NC(=O)OCc1cccc(Cl)c1 (stereo not given in full) | > 10000 | 60 | inhibition [3]: 0%; inhibition [4]: 8.8%; inhibition [5]: 2.4%; inhibition [6]: 14.3%; inhibition [7]: 86.5%; inhibition [8]: 0%; inhibition [9]: 15%
O=C[C@H](C[C@@H]1CCNC1=O)NC(=O)[C@H](CC1CCCCC1)NC(=O)OCc1cccc([N+](=O)[O-])c1 | 600 | 150 | 
O=C(N[C@@H](CC1CCCCC1)C(=O)N[C@@H](C[C@@H]1CCNC1=O)C(=O)C(=O)NC1CC1)OCc1cccc(Br)c1 | 1500 | 200 | 
CC(C)C[C@H](NC(=O)OCc1cccc(Cl)c1)C(=O)N[C@@H](C[C@@H]1CCNC1=O)C(=O)C(=O)NC1CC1 | 5500 | 300 | 
CCOP(=O)(OCC)C(O)[C@H](C[C@@H]1CCNC1=O)NC(=O)[C@H](CC1CCCCC1)NC(=O)OCc1cccc(Br)c1 (stereo not given in full) | 6500 | 150 | inhibition [3]: 0%; inhibition [4]: 1%; inhibition [5]: 0%; inhibition [6]: 0%; inhibition [7]: 63%; inhibition [8]: 6%; inhibition [9]: 13%
O=C(N[C@@H](CC1CCCCC1)C(=O)N[C@@H](C[C@@H]1CCNC1=O)C(=O)C(=O)NC1CC1)OCc1cccc(F)c1 | 3500 | 300 | 
CC(C)C[C@H](NC(=O)OCc1ccccc1)C(=O)N[C@H](C=O)C[C@@H]1CCNC1=O | 600 | 200 | 
O=C(N[C@@H](CC1CCCCC1)C(=O)N[C@@H](C[C@@H]1CCNC1=O)C(O)S(=O)(=O)O)OCc1ccccc1 (stereo not given in full) | 400 | 60 | 
O=C[C@H](C[C@@H]1CCNC1=O)NC(=O)[C@@H](NC(=O)OCc1cccc(Cl)c1)C1CCCCC1 | 5100 | 150 | 

SMILES | IC50 [1] [nM] | EC50 [2] [nM] | further results
N#Cc1cccc(COC(=O)N[C@@H](CC2CCCCC2)C(=O)N[C@H](C=O)C[C@@H]2CCNC2=O)c1 | > 10000 | 200 | 
O=C[C@H](C[C@@H]1CCNC1=O)NC(=O)[C@H](CC1CCCCC1)NC(=O)OCc1cccc(Cl)c1 | 100 | 20 | EC50 [10]: 80 nM; inhibition [3]: 0%; inhibition [4]: 5%; inhibition [5]: 0%; inhibition [6]: 12%; inhibition [7]: 15%; fold change (FC) [11]: 7.98; fold change (FC) [12]: 42.12; inhibition [8]: 1%; inhibition [9]: 0%
O=C(N[C@@H](CC1CCCCC1)C(=O)N[C@@H](C[C@@H]1CCNC1=O)C(O)S(=O)(=O)O)OCc1ccccc1Cl (stereo not given in full) | 700 | 70 | 
COc1ccccc1COC(=O)N[C@@H](CC1CCCCC1)C(=O)N[C@H](C=O)C[C@@H]1CCNC1=O | > 10000 | 100 | 
O=C(N[C@@H](CC1CCCCC1)C(=O)N[C@@H](C[C@@H]1CCNC1=O)C(O)S(=O)(=O)O)OCc1cccc(Cl)c1 (stereo not given in full) | 100 | 20 | 
CCOP(=O)(OCC)C(O)[C@H](C[C@@H]1CCNC1=O)NC(=O)[C@H](CC1CCCCC1)NC(=O)OCc1ccccc1Cl (stereo not given in full) | > 10000 | 200 | 
CC(C)C[C@H](NC(=O)OCc1ccccc1)C(=O)N[C@@H](C[C@@H]1CCNC1=O)C(O)S(=O)(=O)O (stereo not given in full) | 800 | 300 | 
O=C[C@H](C[C@@H]1CCNC1=O)NC(=O)[C@H](CC1CCCCC1)NC(=O)OCc1cccc(F)c1 | 1200 | 90 | 
O=C[C@H](C[C@@H]1CCNC1=O)NC(=O)[C@H](CC1CCCCC1)NC(=O)OCc1ccccc1 | 300 | 60 | 
COc1cccc(COC(=O)N[C@@H](CC2CCCCC2)C(=O)N[C@H](C=O)C[C@@H]2CCNC2=O)c1 | 1400 | 150 | 
CC(C)C[C@H](NC(=O)OCc1ccccc1)C(=O)N[C@@H](C[C@@H]1CCNC1=O)C(=O)C(=O)NC1CC1 | 3400 | 1100 | 
O=C[C@H](C[C@@H]1CCNC1=O)NC(=O)[C@H](CC1CCCCC1)NC(=O)OCc1cccc(Br)c1 | 300 | 30 | inhibition [3]: 0%; inhibition [4]: 0%; inhibition [5]: 0%; inhibition [6]: 11.6%; inhibition [7]: 26.5%; inhibition [8]: 0%; inhibition [9]: 7%
CC(C)C[C@H](NC(=O)OCc1cccc(Cl)c1)C(=O)N[C@H](C=O)C[C@@H]1CCNC1=O | 900 | 100 | 
CCOP(=O)(OCC)C(O)[C@H](C[C@@H]1CCNC1=O)NC(=O)[C@H](CC1CCCCC1)NC(=O)OCc1ccccc1F (stereo not given in full) | > 10000 | > 2000 | 
O=C[C@H](C[C@@H]1CCNC1=O)NC(=O)[C@H](CC1CCCCC1)NC(=O)OCc1ccccc1Cl | 800 | 80 | 
O=C(N[C@@H](CC1CCCCC1)C(=O)N[C@@H](C[C@@H]1CCNC1=O)C(O)S(=O)(=O)O)OCc1cccc(Br)c1 (stereo not given in full) | 150 | 30 | 
